The values that follow come from ChEMBL document CHEMBL5120910, “Small-Molecule Gankyrin Inhibition as a Therapeutic Strategy for Breast and Lung Cancer” (J Med Chem, 2022).

Series [1] concerns A549. Nature of the series: Antiproliferative activity against human A549 cells assessed as cell growth inhibition measured after 72 hrs by MTT assay. Format: functional, cell-based. To be noted: A549, 72 h. The method in brief:
(§1)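 Cells seeded at 2.5 × 10^4 cells/well, allowed 24 h before dosing, then exposed to increasing concentrations (0.5% DMSO final) for 72 h at 37 °C, 5% CO2. MTT added at 1 mg/mL final in complete media for 2 h, formazan dissolved in DMSO, absorbance read at 570 nm. 6–8 repeats per treatment; IC50 from concentration–response fit.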
On the technique in general: Tetrazolium dyes change colour on reduction, which living cells bring about.

For series [2], the system named is MDA-MB-231. The series is described as follows: Antiproliferative activity against human MDA-MB-231 cells assessed as cell growth inhibition measured after 72 hrs by MTT assay. Format: functional, cell-based. Conditions: MDA-MB-231, 72 h. The method in brief:
as §1

Series [3] deals with A549. Nature of the series: Antiproliferative activity against human A549 cells assessed as cell growth inhibition measured at 100 uM after 72 hrs by MTT assay. On the set-up: scale not given: the % may be the effect or the level left. Type of series: functional. The method in brief: as §1
The nature of series [4]: Metabolic stability in human liver microsomes assessed as compound remaining preincubated for 10 mins followed by NADPH addition measured after 60 mins by HPLC analysis. Type of series: ADME, Microsome. To be noted: read-out: Stability. Background: Liver microsomes are vesicles of endoplasmic reticulum, rich in cytochrome P450 enzymes.
Series [5] has as its target T1, 26S proteasome non-ATPase regulatory subunit 10 (Homo sapiens, UniProt O75832).
T1 sequence (O75832 whole entry): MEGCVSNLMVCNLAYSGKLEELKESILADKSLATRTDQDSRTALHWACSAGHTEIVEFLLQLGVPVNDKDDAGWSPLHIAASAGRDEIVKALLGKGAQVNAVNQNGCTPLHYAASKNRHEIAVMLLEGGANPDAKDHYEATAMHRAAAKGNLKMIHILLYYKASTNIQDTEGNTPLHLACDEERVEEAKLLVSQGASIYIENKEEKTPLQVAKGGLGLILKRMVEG
The series is described as follows: Binding affinity to gankyrin (unknown origin) expressed in Escherichia coli BL21 (DE3) expression system assessed as dissociation constant at 1:1 protein to compound concentration by isothermal titration calorimetry. (ITC needs no label: the signal is the heat of the interaction.)

Series [6] is described as follows: Antiproliferative activity against human HuH-6 cells assessed as cell growth inhibition measured after 72 hrs by MTT assay. Type of series: functional, cell-based. Conditions: HuH-6, 72 h. The essentials: as §1
For series [7], the target named is T2, 26S proteasome non-ATPase regulatory subunit 10 (Homo sapiens) (UniProt O75832).
T2 sequence (whole entry): T1 sequence (O75832 whole entry)
The series is described as follows: Binding affinity to gankyrin (unknown origin) assessed as change in melting temperature at 300 uM by SYPRO orange staining based thermal shift assay.

Series [8] concerns the target T2, 26S proteasome non-ATPase regulatory subunit 10 (Homo sapiens). The series is described as follows: Binding affinity to gankyrin (unknown origin) expressed in Escherichia coli BL21 (DE3) expression system assessed as decrease in thermal denaturation at 1.5 uM measured at 5 to 90 degreeC by circular dichroism spectropolarimeter analysis. The essentials:
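Recombinant His-tagged gankyrin expressed in E. coli BL21(DE3) Codon+RIL (IPTG 1 mM, 25 °C, ~5 h) and purified by Ni2+-IMAC. Thermal denaturation followed by CD at 217 nm over 5–90 °C with compound at 1.5 μM.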

The target is the same in series [9]. The series is described as follows: Binding affinity to gankyrin (unknown origin) expressed in Escherichia coli BL21 (DE3) expression system assessed as formation of white precipitation of the compound at 1.5 uM.
Series [10] concerns MDA-MB-231. Nature of the series: Inhibition of gankyrin-proteasome protein-protein interaction in human MDA-MB-231 cells assessed as increase in Rb level at 0.30 to 2.50 uM measured after 48 hrs by Western blotting analysis. Format: cell-based. Conditions: dose 0.3-2.5 µM. The method in brief:
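Cells in 10 cm dishes treated with varying concentrations (0.5% DMSO final) or DMSO only for 48 h. Lysed in RIPA with protease/phosphatase inhibitors on ice for 60 min. 15 μg protein resolved under reducing conditions, transferred to PVDF, and probed for p53, phospho-p53 S6/S15, Rb, gankyrin and cyclophilin. Detection by HRP-secondary ECL.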

Series [11] in a line: Cytotoxicity against HEK293 cells assessed as cell growth inhibition measured after 72 hrs by MTT assay. Format: toxicity, cell-based. To be noted: human. The method in brief: as §1
The subject of series [12] is MDA-MB-231. The series is described as follows: Antitumor activity in human MDA-MB-231 cells cultured as 3D spheroids assessed as fold decrease in spheroid volume at 1.15 uM measured up to 15 days by inverted microscopic analysis. Type of series: functional. Conditions: time <= 15 day. The essentials: (§2)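 Spheroids formed from 2000 cells/well in ultra-low attachment U-bottom wells over 3 days, then given a single dose on day 3. Half the media was replenished every 3 days. Transmitted-light images were taken through day 15, and spheroid volume was computed from images and expressed as fold-difference. Mean ± SD, n = 8; unpaired t-test.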

The subject of series [13] is MDA-MB-231. Nature of the series: Antitumor activity in human MDA-MB-231 cells cultured as 3D spheroids assessed as fold decrease in spheroid volume at 2.30 uM measured up to 15 days by inverted microscopic analysis. Format: functional. Conditions: dose 2.3 µM; time <= 15 day. The method in brief:
as §2

The test system of series [14] is MDA-MB-231. Nature of the series: Antitumor activity against human MDA-MB-231 cells tumor spheroids assessed as decrease in live cells by measuring green fluorescence intensity at 1.15 to 2.30 uM measured at 15 days by calcein AM staining based fluorescence microscopic analysis. Format: functional, cell-based. Conditions: dose 1.15-2.3 µM, time 15.0 day. The method in brief:
(§3)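 Live/dead staining of 3D spheroids at day 15 after single-dose treatment: media replaced by kit reagent with calcein AM (live, green) and EthD-III (dead, red), 30 min in dark at room temperature, imaged at 4X by fluorescence microscopy. Mean ± SD, n = 4; unpaired Student's t-test.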

Series [15] has as its system MDA-MB-231. The series is described as follows: Antitumor activity against human MDA-MB-231 cells tumor spheroids assessed as increase in dead cells by measuring red fluorescence intensity at 1.15 to 2.30 uM measured at 15 days by EthD-III staining based fluorescence microscopic analysis. Format: functional, cell-based. To be noted: dose 1.15-2.3 µM, time 15.0 day. The essentials:
as §3

Series [16] relates to MDA-MB-231. The series is described as follows: Inhibition of colony formation in human MDA-MB-231 cells at 1.15 uM incubated for 48 hrs followed by replacement of fresh media every alternative day measured after 7 days by crystal violet staining based clonogenic assay relative to control; values are per cent of control. To be noted: MDA-MB-231, 216 h.

Active and inactive are the calls of the source. No cut-off for these calls is given here. A value given as a limit tells only on which side of the number the result lay.

A word on the IC50: it is the concentration at which inhibition is half-maximal. On to `COC(=O)c1ccc(-n2cc(CCCOS(=O)(=O)c3ccc(-c4ccccc4)cc3)nn2)cc1`, for which the IC50 is 57.3 µM in the series on A549 [1] and more than 100 µM in the series on MDA-MB-231 [2].

For `COC(=O)c1ccc(-c2cn(CCCC(=S)Nc3ccc(C)cc3)nn2)cc1`, the figures for the IC50 in the series with A549 [1] and with MDA-MB-231 [2] were 50 µM and more than 100 µM, respectively.

With `COC(=O)c1ccc(-n2cc(CCCC(=O)Nc3ccc(C)cc3)nn2)cc1`, the IC50 in the series on A549 [1] turned out to be 75.7 µM; in the series on MDA-MB-231 [2] it was 9.7 µM.

Turning to `COC(=O)c1ccc(-n2cc(CCCNC(=S)c3ccc(C)cc3)nn2)cc1`, the IC50 in the series with A549 [1] is more than 100 µM; in the series with MDA-MB-231 [2] it was 82.4 µM.

In the case of `COC(=O)c1ccc(-n2nncc2CCCOS(=O)(=O)c2ccc(C)cc2)cc1`, the IC50 with A549 [1] was more than 100 µM; with MDA-MB-231 [2], 58.1 µM.

What is called Kd is the free concentration of one partner at which half of the binding sites on the other are occupied at equilibrium, for simple one-to-one binding. For `COC(=O)c1ccc(-n2cc(CCCOS(=O)(=O)c3ccc(C)cc3)nn2)cc1`, the IC50 with A549 [1] and in the series on MDA-MB-231 [2] was more than 100 µM each time. In the series with A549 [3], the Activity was 0%. Moreover, in series [4], the remaining at 1 h came to 50%. Moreover, the Kd in [5] stood at 0.532 µM.

As for `Cc1ccc(NC(=O)CCCn2cc(-c3ccc(C(F)(F)F)cc3)nn2)cc1`, the IC50 turned out to be 25 µM in the series with A549 [1], 2.3 µM in the series with MDA-MB-231 [2] and 3.1 µM in [6]. Moreover, in series [4], the remaining at 1 h was 84%. The result (in series [7]; in series [8]; in series [9]; in the series on MDA-MB-231 [10]; in the series on MDA-MB-231 [14]; in the series on MDA-MB-231 [15]) was Active. Moreover, the IC50 at 72 h in series [11] is more than 100 µM. The “fold change (FC)” value with MDA-MB-231 [12] stood at 2.6; in the series on MDA-MB-231 [13], 3.1. For the same compound, the growth, % of control at 1.15 µM with MDA-MB-231 [16] is 75.3%.

Consider `COC(=O)c1ccc(-n2cc(CCCC(=S)Nc3ccc(C)cc3)nn2)cc1`, for which the IC50 with A549 [1] came to 7.9 µM; with MDA-MB-231 [2], 8.1 µM.

On to `COC(=O)c1ccc(-n2cc(CCCc3nnc(-c4ccc(C)cc4)[nH]3)nn2)cc1`, for which the IC50 in the series with A549 [1] stood at 79.5 µM; with MDA-MB-231 [2] it was 79.1 µM.

For the compound `COC(=O)c1ccc(-n2cc(CCCNC(=O)c3ccc(C)cc3)nn2)cc1`, the IC50 in the series with A549 [1] and with MDA-MB-231 [2] was more than 100 µM throughout.

As for `COC(=O)c1ccc(-c2nnn(CCCOS(=O)(=O)c3ccc(C)cc3)n2)cc1`, the IC50 with A549 [1] and in the series on MDA-MB-231 [2] was more than 100 µM throughout.

With `COC(=O)c1ccc(-n2cc(CCCn3nnc(-c4ccc(C)cc4)n3)nn2)cc1`, the IC50 is more than 100 µM in the series with A549 [1] and 36.5 µM in the series on MDA-MB-231 [2].

Regarding `COC(=O)c1ccc(-n2cc(CCCC(=O)NS(=O)(=O)c3ccc(C)cc3)nn2)cc1`, the IC50 in the series with A549 [1] and in the series with MDA-MB-231 [2] was more than 100 µM in each case.

Take `COC(=O)c1ccc(-n2cc(CCCNc3ccc(C)cc3)nn2)cc1`: the IC50 was more than 100 µM in the series on A549 [1] and 33 µM in the series on MDA-MB-231 [2].

`COC(=O)c1ccc(-n2cc(CCCC(=O)Oc3ccc(C)cc3)nn2)cc1`: the IC50 in the series on A549 [1] is more than 100 µM; with MDA-MB-231 [2] it was 55.1 µM.

As to `COC(=O)c1ccc(-c2nnc(CCCOS(=O)(=O)c3ccc(C)cc3)[nH]2)cc1`, the IC50 in the series on A549 [1] and in the series on MDA-MB-231 [2] was more than 100 µM throughout.

Take `Cc1ccc(S(=O)(=O)OCCCc2cn(-c3ccc(C(F)(F)F)cc3)nn2)cc1`: the IC50 with A549 [1] and in the series on MDA-MB-231 [2] was more than 100 µM each time.

`COC(=O)c1ccc(-n2cc(CCCOc3ccc(C)cc3)nn2)cc1`: the IC50 in the series with A549 [1] was more than 100 µM; in the series with MDA-MB-231 [2] it was 14.2 µM.

Regarding `COC(=O)c1ccc(-n2cc(CCCNC(=S)Nc3ccc(C)cc3)nn2)cc1`, the IC50 in the series with A549 [1] is 46.5 µM; in the series with MDA-MB-231 [2], more than 100 µM.

For `COC(=O)c1ccc(-c2cn(CCCC(=O)Nc3ccc(C)cc3)nn2)cc1`, the IC50 is more than 100 µM in the series with A549 [1] and 2.7 µM with MDA-MB-231 [2].

As to `COC(=O)c1ccc(-n2cc(CCCOC(=O)c3ccc(C)cc3)nn2)cc1`, the IC50 in the series with A549 [1] and with MDA-MB-231 [2] was more than 100 µM in each case.

Take `COC(=O)c1ccc(-c2cn(CCCC(=S)Nc3ccc(-c4ccccc4)cc3)nn2)cc1`: the IC50 in the series with A549 [1] is 42.3 µM; in the series with MDA-MB-231 [2], more than 100 µM.

Take `COC(=O)c1ccc(-c2cn(CCCOS(=O)(=O)c3ccc(C)cc3)nn2)cc1`: the IC50 with A549 [1] is more than 100 µM; in the series on MDA-MB-231 [2], 39.1 µM.

`COC(=O)c1ccc(-n2cc(CCCNC(=O)Nc3ccc(C)cc3)nn2)cc1`: the IC50 is 36.4 µM with A549 [1] and 11.6 µM in the series with MDA-MB-231 [2].

Turning to `COC(=O)c1ccc(-c2nnc(CCCOS(=O)(=O)c3ccc(C)cc3)o2)cc1`, the IC50 with A549 [1] and in the series on MDA-MB-231 [2] was more than 100 µM in each case.

For the compound `COC(=O)c1ccc(-n2cc(CCCc3nnc(-c4ccc(C)cc4)o3)nn2)cc1`, the IC50 in the series on A549 [1] came to 65.1 µM; in the series on MDA-MB-231 [2] it was 21.5 µM.
